# Laboratory results as given in ChEMBL document CHEMBL3392996, “Non-transpeptidase binding arylthioether β-lactams active against Mycobacterium tuberculosis and Moraxella catarrhalis” (2015).
# Calls of active or inactive are those of the source. No cut-off for these calls is given here.
# System: Klebsiella pneumoniae
# Assay: Antimicrobial activity against AmpC producing Klebsiella pneumoniae KLEB 249 incubated for 48 hrs by microdilution broth method
# Format: functional, organism-based
# In short: (§1)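 Stocks in DMSO were diluted at least 10-fold into Mueller-Hinton broth, then 2-fold serially diluted in MH from 500 to 15.6 μg/ml. Bacteria were added, with DMSO-only dilution controls, and incubated at 37 °C for 48 h. Growth was scored at 24 and 48 h. MIC was the lowest concentration with no growth. Run in quadruplicate.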
row,SMILES,MIC
1,O=C1CC(Sc2ccc(F)c(F)c2)N1C(=O)NCc1ccccc1 (racemic),inactive
2,O=C1CC(Sc2cccc(C(F)(F)F)c2)N1C(=O)NCc1ccccc1 (racemic),inactive
3,O=C1CC(Sc2ccc(C(F)(F)F)cc2)N1C(=O)NCc1ccccc1 (racemic),inactive
4,O=C1CC(Sc2cc(C(F)(F)F)cc(C(F)(F)F)c2)N1C(=O)NCc1ccccc1 (racemic),inactive

# System: Acinetobacter baumannii
# Assay: Antimicrobial activity against extended spectrum beta-lactamase and carbapenemase producing Acinetobacter baumannii L186 incubated for 48 hrs by microdilution broth method
# Format: functional, organism-based
# In short: as §1
row,SMILES,MIC
1,O=C1CC(Sc2ccc(F)c(F)c2)N1C(=O)NCc1ccccc1 (racemic),inactive
2,O=C1CC(Sc2cccc(C(F)(F)F)c2)N1C(=O)NCc1ccccc1 (racemic),inactive
3,O=C1CC(Sc2ccc(C(F)(F)F)cc2)N1C(=O)NCc1ccccc1 (racemic),inactive
4,O=C1CC(Sc2cc(C(F)(F)F)cc(C(F)(F)F)c2)N1C(=O)NCc1ccccc1 (racemic),inactive

# System: Acinetobacter baumannii
# Assay: Antimicrobial activity against extended spectrum beta-lactamase and carbapenemase producing Acinetobacter baumannii L187 incubated for 48 hrs by microdilution broth method
# Format: functional, organism-based
# In short: as §1
row,SMILES,MIC
1,O=C1CC(Sc2ccc(F)c(F)c2)N1C(=O)NCc1ccccc1 (racemic),inactive
2,O=C1CC(Sc2cccc(C(F)(F)F)c2)N1C(=O)NCc1ccccc1 (racemic),inactive
3,O=C1CC(Sc2ccc(C(F)(F)F)cc2)N1C(=O)NCc1ccccc1 (racemic),inactive
4,O=C1CC(Sc2cc(C(F)(F)F)cc(C(F)(F)F)c2)N1C(=O)NCc1ccccc1 (racemic),inactive

# System: Stenotrophomonas maltophilia
# Assay: Antimicrobial activity against metallo beta-lactamases producing Stenotrophomonas maltophilia GM24 incubated for 48 hrs by microdilution broth method
# Format: functional, organism-based
# In short: as §1
row,SMILES,MIC
1,O=C1CC(Sc2ccc(F)c(F)c2)N1C(=O)NCc1ccccc1 (racemic),inactive
2,O=C1CC(Sc2cccc(C(F)(F)F)c2)N1C(=O)NCc1ccccc1 (racemic),inactive
3,O=C1CC(Sc2ccc(C(F)(F)F)cc2)N1C(=O)NCc1ccccc1 (racemic),inactive
4,O=C1CC(Sc2cc(C(F)(F)F)cc(C(F)(F)F)c2)N1C(=O)NCc1ccccc1 (racemic),inactive

# System: Citrobacter freundii
# Assay: Antimicrobial activity against extended spectrum beta-lactamase producing Citrobacter freundii Citro 314 incubated for 48 hrs by microdilution broth method
# Format: functional, organism-based
# In short: as §1
row,SMILES,MIC
1,O=C1CC(Sc2ccc(F)c(F)c2)N1C(=O)NCc1ccccc1 (racemic),inactive
2,O=C1CC(Sc2cccc(C(F)(F)F)c2)N1C(=O)NCc1ccccc1 (racemic),inactive
3,O=C1CC(Sc2ccc(C(F)(F)F)cc2)N1C(=O)NCc1ccccc1 (racemic),inactive
4,O=C1CC(Sc2cc(C(F)(F)F)cc(C(F)(F)F)c2)N1C(=O)NCc1ccccc1 (racemic),inactive

# System: Escherichia coli
# Assay: Antimicrobial activity against broad spectrum beta-lactamase producing Escherichia coli MISC 206 incubated for 48 hrs by microdilution broth method
# Format: functional, organism-based
# In short: as §1
row,SMILES,MIC
1,O=C1CC(Sc2ccc(F)c(F)c2)N1C(=O)NCc1ccccc1 (racemic),inactive
2,O=C1CC(Sc2cccc(C(F)(F)F)c2)N1C(=O)NCc1ccccc1 (racemic),inactive
3,O=C1CC(Sc2ccc(C(F)(F)F)cc2)N1C(=O)NCc1ccccc1 (racemic),inactive
4,O=C1CC(Sc2cc(C(F)(F)F)cc(C(F)(F)F)c2)N1C(=O)NCc1ccccc1 (racemic),inactive

# System: Escherichia coli
# Assay: Antimicrobial activity against extended spectrum beta-lactamase and carbapenemase producing Escherichia coli ESBL L109 incubated for 48 hrs by microdilution broth method
# Format: functional, organism-based
# In short: as §1
row,SMILES,MIC
1,O=C1CC(Sc2ccc(F)c(F)c2)N1C(=O)NCc1ccccc1 (racemic),inactive
2,O=C1CC(Sc2cccc(C(F)(F)F)c2)N1C(=O)NCc1ccccc1 (racemic),inactive
3,O=C1CC(Sc2ccc(C(F)(F)F)cc2)N1C(=O)NCc1ccccc1 (racemic),inactive
4,O=C1CC(Sc2cc(C(F)(F)F)cc(C(F)(F)F)c2)N1C(=O)NCc1ccccc1 (racemic),inactive

# System: Citrobacter freundii
# Assay: Antimicrobial activity against AmpC producing Citrobacter freundii CITRO 21 incubated for 48 hrs by microdilution broth method
# Format: functional, organism-based
# In short: as §1
row,SMILES,MIC
1,O=C1CC(Sc2ccc(F)c(F)c2)N1C(=O)NCc1ccccc1 (racemic),inactive
2,O=C1CC(Sc2cccc(C(F)(F)F)c2)N1C(=O)NCc1ccccc1 (racemic),inactive
3,O=C1CC(Sc2ccc(C(F)(F)F)cc2)N1C(=O)NCc1ccccc1 (racemic),inactive
4,O=C1CC(Sc2cc(C(F)(F)F)cc(C(F)(F)F)c2)N1C(=O)NCc1ccccc1 (racemic),inactive

# System: Klebsiella pneumoniae
# Assay: Antimicrobial activity against extended spectrum beta-lactamase and carbapenemase producing Klebsiella pneumoniae ESBL L174 incubated for 48 hrs by microdilution broth method
# Format: functional, organism-based
# In short: as §1
row,SMILES,MIC
1,O=C1CC(Sc2ccc(F)c(F)c2)N1C(=O)NCc1ccccc1 (racemic),inactive
2,O=C1CC(Sc2cccc(C(F)(F)F)c2)N1C(=O)NCc1ccccc1 (racemic),inactive
3,O=C1CC(Sc2ccc(C(F)(F)F)cc2)N1C(=O)NCc1ccccc1 (racemic),inactive
4,O=C1CC(Sc2cc(C(F)(F)F)cc(C(F)(F)F)c2)N1C(=O)NCc1ccccc1 (racemic),inactive

# System: Escherichia coli
# Assay: Antimicrobial activity against broad spectrum beta-lactamase producing Escherichia coli GB 8 incubated for 48 hrs by microdilution broth method
# Format: functional, organism-based
# In short: as §1
row,SMILES,MIC
1,O=C1CC(Sc2ccc(F)c(F)c2)N1C(=O)NCc1ccccc1 (racemic),inactive
2,O=C1CC(Sc2cccc(C(F)(F)F)c2)N1C(=O)NCc1ccccc1 (racemic),inactive
3,O=C1CC(Sc2ccc(C(F)(F)F)cc2)N1C(=O)NCc1ccccc1 (racemic),inactive
4,O=C1CC(Sc2cc(C(F)(F)F)cc(C(F)(F)F)c2)N1C(=O)NCc1ccccc1 (racemic),inactive

# System: Enterococcus faecalis
# Assay: Antimicrobial activity against Enterococcus faecalis ATCC 29212 incubated for 48 hrs by microdilution broth method
# Format: functional, organism-based
# In short: as §1
row,SMILES,MIC
1,O=C1CC(Sc2ccc(F)c(F)c2)N1C(=O)NCc1ccccc1 (racemic),inactive
2,O=C1CC(Sc2cccc(C(F)(F)F)c2)N1C(=O)NCc1ccccc1 (racemic),inactive
3,O=C1CC(Sc2ccc(C(F)(F)F)cc2)N1C(=O)NCc1ccccc1 (racemic),inactive
4,O=C1CC(Sc2cc(C(F)(F)F)cc(C(F)(F)F)c2)N1C(=O)NCc1ccccc1 (racemic),inactive

# System: Escherichia coli
# Assay: Antimicrobial activity against extended spectrum beta-lactamase and carbapenemase producing Escherichia coli ESBL L108 incubated for 48 hrs by microdilution broth method
# Format: functional, organism-based
# In short: as §1
row,SMILES,MIC
1,O=C1CC(Sc2ccc(F)c(F)c2)N1C(=O)NCc1ccccc1 (racemic),inactive
2,O=C1CC(Sc2cccc(C(F)(F)F)c2)N1C(=O)NCc1ccccc1 (racemic),inactive
3,O=C1CC(Sc2ccc(C(F)(F)F)cc2)N1C(=O)NCc1ccccc1 (racemic),inactive
4,O=C1CC(Sc2cc(C(F)(F)F)cc(C(F)(F)F)c2)N1C(=O)NCc1ccccc1 (racemic),inactive

# System: Klebsiella pneumoniae
# Assay: Antimicrobial activity against extended spectrum beta-lactamase and carbapenemase producing Klebsiella pneumoniae KPC L133 incubated for 48 hrs by microdilution broth method
# Format: functional, organism-based
# In short: as §1
row,SMILES,MIC
1,O=C1CC(Sc2ccc(F)c(F)c2)N1C(=O)NCc1ccccc1 (racemic),inactive
2,O=C1CC(Sc2cccc(C(F)(F)F)c2)N1C(=O)NCc1ccccc1 (racemic),inactive
3,O=C1CC(Sc2ccc(C(F)(F)F)cc2)N1C(=O)NCc1ccccc1 (racemic),inactive
4,O=C1CC(Sc2cc(C(F)(F)F)cc(C(F)(F)F)c2)N1C(=O)NCc1ccccc1 (racemic),inactive

# System: Klebsiella pneumoniae
# Assay: Antimicrobial activity against AmpC producing Klebsiella pneumoniae MISC 304 incubated for 48 hrs by microdilution broth method
# Format: functional, organism-based
# In short: as §1
row,SMILES,MIC
1,O=C1CC(Sc2ccc(F)c(F)c2)N1C(=O)NCc1ccccc1 (racemic),inactive
2,O=C1CC(Sc2cccc(C(F)(F)F)c2)N1C(=O)NCc1ccccc1 (racemic),inactive
3,O=C1CC(Sc2ccc(C(F)(F)F)cc2)N1C(=O)NCc1ccccc1 (racemic),inactive
4,O=C1CC(Sc2cc(C(F)(F)F)cc(C(F)(F)F)c2)N1C(=O)NCc1ccccc1 (racemic),inactive

# System: Moraxella catarrhalis
# Assay: Antimicrobial activity against Moraxella catarrhalis clinical isolates incubated for 48 hrs by microdilution broth method
# Format: functional
# In short: as §1
row,SMILES,MIC [µg/mL]
1,O=C1CC(Sc2ccc(F)c(F)c2)N1C(=O)NCc1ccccc1 (racemic),12.5
2,O=C1CC(Sc2cccc(C(F)(F)F)c2)N1C(=O)NCc1ccccc1 (racemic),3.12
3,O=C1CC(Sc2ccc(C(F)(F)F)cc2)N1C(=O)NCc1ccccc1 (racemic),1.62
4,O=C1CC(Sc2cc(C(F)(F)F)cc(C(F)(F)F)c2)N1C(=O)NCc1ccccc1 (racemic),6.25

# System: Staphylococcus aureus
# Assay: Antimicrobial activity against Staphylococcus aureus ATCC 25923 incubated for 48 hrs by microdilution broth method
# Format: functional, organism-based
# In short: as §1
row,SMILES,MIC
1,O=C1CC(Sc2ccc(F)c(F)c2)N1C(=O)NCc1ccccc1 (racemic),inactive
2,O=C1CC(Sc2cccc(C(F)(F)F)c2)N1C(=O)NCc1ccccc1 (racemic),inactive
3,O=C1CC(Sc2ccc(C(F)(F)F)cc2)N1C(=O)NCc1ccccc1 (racemic),inactive
4,O=C1CC(Sc2cc(C(F)(F)F)cc(C(F)(F)F)c2)N1C(=O)NCc1ccccc1 (racemic),inactive

# System: Pseudomonas aeruginosa
# Assay: Antimicrobial activity against Pseudomonas aeruginosa ATCC 27853 incubated for 48 hrs by microdilution broth method
# Format: functional, organism-based
# In short: as §1
row,SMILES,MIC
1,O=C1CC(Sc2ccc(F)c(F)c2)N1C(=O)NCc1ccccc1 (racemic),inactive
2,O=C1CC(Sc2cccc(C(F)(F)F)c2)N1C(=O)NCc1ccccc1 (racemic),inactive
3,O=C1CC(Sc2ccc(C(F)(F)F)cc2)N1C(=O)NCc1ccccc1 (racemic),inactive
4,O=C1CC(Sc2cc(C(F)(F)F)cc(C(F)(F)F)c2)N1C(=O)NCc1ccccc1 (racemic),inactive

# System: Escherichia coli
# Assay: Antimicrobial activity against Escherichia coli ATCC 25922 incubated for 48 hrs by microdilution broth method
# Format: functional, organism-based
# In short: as §1
row,SMILES,MIC
1,O=C1CC(Sc2ccc(F)c(F)c2)N1C(=O)NCc1ccccc1 (racemic),inactive
2,O=C1CC(Sc2cccc(C(F)(F)F)c2)N1C(=O)NCc1ccccc1 (racemic),inactive
3,O=C1CC(Sc2ccc(C(F)(F)F)cc2)N1C(=O)NCc1ccccc1 (racemic),inactive
4,O=C1CC(Sc2cc(C(F)(F)F)cc(C(F)(F)F)c2)N1C(=O)NCc1ccccc1 (racemic),inactive

# System: Mycobacterium tuberculosis
# Assay: Antimicrobial activity against Mycobacterium tuberculosis H37Rv incubated for 48 hrs by microdilution broth method
# Format: functional
row,SMILES,MIC [µg/mL]
1,O=C1CC(Sc2ccc(F)c(F)c2)N1C(=O)NCc1ccccc1 (racemic),6.25
2,O=C1CC(Sc2cccc(C(F)(F)F)c2)N1C(=O)NCc1ccccc1 (racemic),25
3,O=C1CC(Sc2ccc(C(F)(F)F)cc2)N1C(=O)NCc1ccccc1 (racemic),12.5
4,O=C1CC(Sc2cc(C(F)(F)F)cc(C(F)(F)F)c2)N1C(=O)NCc1ccccc1 (racemic),6.25

# System: Moraxella catarrhalis
# Assay: Bactericidal activity against Moraxella catarrhalis clinical isolates incubated for 48 hrs by microdilution broth method and standard plating method
# Format: functional
# In short: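 Broth microdilution in Mueller-Hinton broth, 2-fold series from 500 to 15.6 μg/ml, with DMSO-only controls, 37 °C for 48 h. Wells showing no growth were plated (10 μL) on MH agar. MBC was the lowest concentration giving no growth on plating. Run in quadruplicate.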
row,SMILES,MBC [µg/mL]
1,O=C1CC(Sc2ccc(F)c(F)c2)N1C(=O)NCc1ccccc1 (racemic),25
2,O=C1CC(Sc2cccc(C(F)(F)F)c2)N1C(=O)NCc1ccccc1 (racemic),6.25
3,O=C1CC(Sc2ccc(C(F)(F)F)cc2)N1C(=O)NCc1ccccc1 (racemic),12.5
4,O=C1CC(Sc2cc(C(F)(F)F)cc(C(F)(F)F)c2)N1C(=O)NCc1ccccc1 (racemic),6.25

# System: Escherichia coli
# Assay: Antimicrobial activity against extended spectrum beta-lactamase producing Escherichia coli MISC 262 incubated for 48 hrs by microdilution broth method
# Format: functional, organism-based
# In short: as §1
row,SMILES,MIC
1,O=C1CC(Sc2ccc(F)c(F)c2)N1C(=O)NCc1ccccc1 (racemic),inactive
2,O=C1CC(Sc2cccc(C(F)(F)F)c2)N1C(=O)NCc1ccccc1 (racemic),inactive
3,O=C1CC(Sc2ccc(C(F)(F)F)cc2)N1C(=O)NCc1ccccc1 (racemic),inactive
4,O=C1CC(Sc2cc(C(F)(F)F)cc(C(F)(F)F)c2)N1C(=O)NCc1ccccc1 (racemic),inactive

# System: Acinetobacter baumannii
# Assay: Antimicrobial activity against extended spectrum beta-lactamase and carbapenemase producing Acinetobacter baumannii L185 incubated for 48 hrs by microdilution broth method
# Format: functional, organism-based
# In short: as §1
row,SMILES,MIC
1,O=C1CC(Sc2ccc(F)c(F)c2)N1C(=O)NCc1ccccc1 (racemic),inactive
2,O=C1CC(Sc2cccc(C(F)(F)F)c2)N1C(=O)NCc1ccccc1 (racemic),inactive
3,O=C1CC(Sc2ccc(C(F)(F)F)cc2)N1C(=O)NCc1ccccc1 (racemic),inactive
4,O=C1CC(Sc2cc(C(F)(F)F)cc(C(F)(F)F)c2)N1C(=O)NCc1ccccc1 (racemic),inactive
